# Bioassay records as filed in PubChem BioAssay.
# RGS4 block – RGS4 inhibitors, primary screen, cell-based, HEK293 M3R inducible RGS4, calcium flux; Fluo-4 calcium flux; stronger effect = higher value; triggered by carbachol at its EC20; B-score at 10 µM; actives 0.45% (n = 310,000);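 active means B-score, a plate-corrected calcium signal, over three deviations above library mean, with baseline fluorescence within five deviations of library mean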;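 further: RGS4 expression induced by doxycycline in cells with stable M3 receptor; B-score is computed from the integrated fluorescence ratio over baseline after carbachol; higher B-score means a larger calcium signal and so more RGS4 inhibition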
# Target sequence (P49798 whole entry, looked up): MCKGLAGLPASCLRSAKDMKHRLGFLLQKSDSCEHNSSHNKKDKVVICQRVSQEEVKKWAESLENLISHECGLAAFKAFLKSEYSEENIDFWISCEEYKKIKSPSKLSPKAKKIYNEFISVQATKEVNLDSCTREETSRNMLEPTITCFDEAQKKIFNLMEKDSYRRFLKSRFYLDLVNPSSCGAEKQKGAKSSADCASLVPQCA
# MrgX1 agonist – agonists of human MrgX1 receptor, primary screen, HEK293 cells, Fluo-4 calcium flux | Mas-related G-protein coupled receptor member X1 (Homo sapiens), Q96LB2 | Fluo-4 calcium fluorescence, agonist mode; stronger effect = higher value | B-score at 10 µM | actives 0.44% (n = 310,000) | AID 588627, 2011;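 active means calcium response B-score plate-corrected fluorescence ratio at least 3 library SD, with starting fluorescence B-score inside 5 SD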
# Target sequence (Q96LB2 whole entry, looked up): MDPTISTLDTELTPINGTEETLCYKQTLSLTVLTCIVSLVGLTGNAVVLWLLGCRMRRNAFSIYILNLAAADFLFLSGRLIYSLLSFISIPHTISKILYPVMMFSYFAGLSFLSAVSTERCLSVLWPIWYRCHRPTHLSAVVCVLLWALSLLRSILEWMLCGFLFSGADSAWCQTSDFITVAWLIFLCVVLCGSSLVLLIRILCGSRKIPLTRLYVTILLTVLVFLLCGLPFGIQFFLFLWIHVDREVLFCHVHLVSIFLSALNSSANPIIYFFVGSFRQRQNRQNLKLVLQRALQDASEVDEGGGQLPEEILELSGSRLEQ
#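 Material: HEK293 cells stably expressing human MrgX1 receptor | Quantity: 15,000 cells per well | Times: Cells plated overnight, dye loaded 0.5 h 37 °C, 0.5 h room temperature | Measured by: Kinetic Fluo-4 NW fluorescence of intracellular calcium | Control set: Positive and negative controls per plate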
# RGS4 act – RGS4 potentiators or activators, primary screen, cell-based, HEK293 M3R inducible RGS4, calcium flux. carbachol calcium flux Fluo4; stronger effect = lower value. B-score at 10 µM. actives 0.92% (n = 310,000). AID 463111, 2010;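 active means B-score of the integrated calcium signal more than 4 SD below the library mean, with starting fluorescence not abnormally high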;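 further: negative B-score means reduced calcium response which marks RGS4 activation or potentiation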
#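 Detection: kinetic calcium fluorescence imaging with Fluo4-AM dye, 2 µM / Material: HEK293 cells with stable M3R and inducible RGS4 / Schedule: recording 10 s baseline at 1 Hz, 100 s post-agonist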
# MrgX1 PAM – positive allosteric modulators of MrgX1, primary screen, HEK293 cells, Fluo-4 calcium flux. FDSS; stronger effect = higher value. B-score at 10 µM. actives 0.63% (n = 310,000);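 active means plate-corrected calcium response at least 3 library SD above typical, normal starting fluorescence, not activating the receptor alone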;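 further: compound read alongside a low EC10 to EC30 dose of BAM8-22 agonist; peak minus trough fluorescence over baseline measured at the second addition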
# MrgX1 antag – antagonists of human MrgX1 receptor, primary screen, HEK293 cells, Fluo-4 calcium flux; BAM8-22 antagonism; stronger effect = lower value; actives 1.3% (n = 310,000); B-score at 10 µM; Mas-related G-protein coupled receptor member X1 (Homo sapiens), Q96LB2;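 active means calcium-response B-score plate-corrected more than 3 library SD below zero, starting fluorescence within 5 deviations, no agonist response on first addition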;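 further: peak minus trough fluorescence over baseline after final BAM8-22 challenge near maximal dose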
# MrgX1 antag conf – MrgX1 receptor antagonists, duplicate retest, confirmation, HEK293 cells, Fluo-4 calcium flux | remaining BAM8-22 calcium response % of control (stronger effect = lower value), % at 10 µM | shares compounds with MrgX1 antag | AID 602420, 2012 | actives 19% (n = 2,300) | BAM8-22 calcium flux; stronger effect = lower value;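 active means remaining agonist calcium response no higher than 100% minus 3 SD of agonist-only control wells, with starting fluorescence near control levels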;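 further: agonist BAM8-22 given at a near maximal EC90 to ECmax level; peak minus minimum fluorescence divided by baseline after agonist addition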
# HEK293 Ca flux – nonspecific calcium signal in parental HEK293, confirmation, counter-screen for MrgX1 antagonist project, parental HEK293 cells, Fluo-4 calcium flux; Fluo-4 calcium fluorescence, FDSS; actives 2% (n = 4,000); fluorescence ratio F(max-min)/F0 at 10 µM; shares compounds with MrgX1 antag; AID 624111, 2012;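 active means duplicate-averaged calcium fluorescence ratio at least three times the standard deviation of buffer wells, a nonspecific response in parental cells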
# HEK293 Ca counter – calcium response in parental HEK293 cells, primary screen, counter-screen for MrgX1 allosteric activator project, cell-based, Fluo-4 calcium flux, duplicate; shares compounds with MrgX1 antag; Fluo-4 fluorescence ratio; stronger effect = higher value; fluorescence ratio F(max-min)/F0 at 10 µM; actives 0.4% (n = 4,000); AID 624114, 2012;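 active means calcium fluorescence ratio, averaged over duplicates, at least 3 SD of the buffer-well ratio, meaning a nonspecific response in receptor-free cells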;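 further: untransfected parental HEK293 lacking MrgX1 used as counterscreen for MrgX1 allosteric activators; fluorescence change taken during the second addition on a kinetic imager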
# HEK293 Ca cntr2 – calcium response in parental HEK293 cells, primary screen, counter-screen for MrgX1 agonist project, cell-based, Fluo-4 calcium flux, duplicate, agonist mode | Fluo-4 calcium fluorescence (FDSS); stronger effect = higher value | shares compounds with MrgX1 antag | actives 8.7% (n = 4,000) | fluorescence ratio F(max-min)/F0 at 10 µM;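 active means calcium fluorescence ratio at least three times the spread of buffer wells, meaning a non-specific response in parental cells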
# Numbers without * were called inactive; i = inactive; x = not tested or not shown. Hits are enriched below; roughly 3.5% of the tested compounds scored in any of these assays.
SMILES,RGS4 block,MrgX1 agonist,RGS4 act,MrgX1 PAM,MrgX1 antag,MrgX1 antag conf,HEK293 Ca flux,HEK293 Ca counter,HEK293 Ca cntr2
COc1cc(NC(=O)c2ccc(S(=O)(=O)N(C)C)cc2)cc(OC)c1OC,i,i,i,i,-5.3*,i,i,i,i
CN1CCN(C(=O)CCCN2C(=O)/C(=C/c3ccccc3)SC2=S)CC1,i,i,i,i,i,x,x,x,x
CCN1C(=O)C(CC(=O)NCc2ccc(Cl)cc2)N(CC)C1=O (stereo not drawn),i,i,i,i,-5.1*,i,i,i,i
Cn1c(-c2cccc([N+](=O)[O-])c2)cnc1NCc1cccc(F)c1,i,i,i,i,i,x,x,x,x
Cc1sccc1C1C(C#N)=C(N)SC(N)=C1C#N,i,i,i,i,i,x,x,x,x
Cc1cc(C(=O)CSc2nnc(Cc3ccccc3)o2)c(C)n1Cc1ccc2c(c1)OCO2,i,i,i,i,-7.5*,i,i,i,i
O=c1[nH]nc2n1CCCCC2,i,i,i,i,-10*,i,i,i,i
CSc1nc2c(c(-c3ccccc3)c1C#N)CCC2,i,i,i,i,-6.5*,i,i,i,i
COCCN1C(=O)/C(=C/c2ccc(N3CCCC3)cc2)SC1=S,i,i,i,i,-12*,i,i,i,i
COC(=O)Oc1cncc(C(=O)O)c1,i,i,i,i,-5.2*,i,i,i,i
O=C(Nc1nc(-c2ccccc2)cs1)c1ccc2c(=O)n3c(nc2c1)CCCCC3,i,i,i,i,-12*,9.6%*,i,i,i
COCC(C)n1c(C)cc(C(=O)CSc2nc3ccccc3c(=O)[nH]2)c1C (stereo not drawn),i,i,i,i,-7.7*,i,i,i,i
Cc1ccc(N(CC(=O)NCC2CCCO2)C(=O)CCC(=O)Nc2nccs2)cc1 (stereo not drawn),i,i,i,i,i,x,x,x,x
Cc1ccc(S(=O)(=O)N2CCCC2C(=O)NCc2ccccc2Cl)cc1 (stereo not drawn),i,i,i,i,i,x,x,x,x
COc1ccccc1NC(=O)CSc1nc(N)cc(N)n1,i,i,i,i,-5.5*,i,i,i,i
N#CC1=C(N)SC(N)=C(C#N)C1c1ccc(C(F)(F)F)cc1,i,i,i,i,i,x,x,x,x
CSc1cccc(-c2nnc(NC(=O)c3cccc(N4C(=O)CCC4=O)c3)o2)c1,i,i,i,i,-4.5*,i,i,i,i
COc1cc(/C=N/Nc2ccc(Cl)c(C(=O)O)c2)ccc1OC(=O)c1ccccc1F,i,i,i,i,i,x,x,x,x
O=C(COC(=O)c1cccnc1Nc1ccccc1F)NCCN1C(=O)CSC1=O,i,i,i,i,-12*,i,i,i,i
COc1ccccc1C(=O)NC1CCCCCCC1,i,i,i,i,-11*,i,i,i,i
CC(=O)Nc1ccc(Sc2ncccc2C(=O)Nc2ccc(OC(F)(F)F)cc2)cn1,i,i,i,i,-10*,i,i,i,i
O=C(CCNC(=O)c1ccccc1Cl)Nc1nc(-c2ccc(F)cc2)cs1,i,i,i,i,-5.5*,i,i,i,i
CS(=O)(=O)c1ccc(CNC(=O)C2(C(F)(F)F)C/C(=C/CCO)CCCO2)cc1 (stereo not drawn),i,i,i,i,-4.8*,i,i,i,i
CC(=O)c1ccc(OCCCN2CCCCC2)cc1,i,i,i,i,i,x,x,x,x
O=C(NC1=NCCS1)c1ccc(Cl)c(S(=O)(=O)N2CCc3ccccc32)c1,i,i,i,i,i,x,x,x,x
SMILES,RGS4 block,MrgX1 agonist,RGS4 act,MrgX1 PAM,MrgX1 antag,MrgX1 antag conf,HEK293 Ca flux,HEK293 Ca counter,HEK293 Ca cntr2
COc1ccc(S(=O)(=O)N2CCC(C(=O)Oc3cccc(C)c3)CC2)cc1OC,i,i,i,i,i,x,x,x,x
COc1cccc(OCCCCN2CCCCC2)c1,i,i,i,i,i,x,x,x,x
N#C/C(=C\c1ccc(F)cc1F)S(=O)(=O)c1ccccn1,i,i,i,i,i,x,x,x,x
CN(C(=O)COC(=O)c1cccc(S(=O)(=O)N2CCCCC2)c1)C1CCS(=O)(=O)C1 (stereo not drawn),i,i,i,i,-6*,i,i,i,i
Cc1cccc2cc(CN(CC3CCCO3)C(=O)c3ccco3)c(=O)[nH]c12 (stereo not drawn),i,i,i,i,-8.3*,i,i,i,i
Cc1cccc(N(CC(=O)NC2CCCCC2)C(=O)c2c(C)noc2C)c1,i,i,i,i,-6.5*,i,i,i,i
COc1ccc(N=C2S/C(=C\c3ccc(OCC(=O)O)cc3)C(=O)N2CCc2c[nH]c3ccccc23)cc1,i,x,i,x,x,x,x,x,x
Brc1ccc2nc(-c3c[nH]c4ccccc34)cn2c1,i,i,i,i,-5.4*,i,i,i,i
CC(=O)c1ccc(N2C(=NC(=O)C3CCCCC3)SC3CS(=O)(=O)CC32)cc1 (stereo not drawn),i,i,i,i,i,x,x,x,x
COc1ccc(Nc2nc(NCCO)nc(N3CCCC3)n2)cc1,i,i,i,i,-5.5*,i,i,i,i
